Among the data in ChEMBL document CHEMBL1137858, “Formation of squaric acid amides of anthracycline antibiotics. Synthesis and cytotoxic properties” (Bioorg Med Chem Lett, 2004) are Control and IC50 values, retold here.

Structures are written as SMILES. In brackets after ≈: the same amount, converted by molar mass.

Assay [1] has as its system MCF7. The assay can be described thus: Percent control of human mammary adenocarcinoma MCF-7 cell line proliferation at 300 ng/mL. The assay is classed as functional. Put shortly: (§1)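 MCF-7 human mammary adenocarcinoma cells (5 · 10^3) seeded in 24-well plates in RPMI-1640 with 10% fetal calf serum, penicillin (50 unit/mL) and streptomycin, 37 C, 5% CO2. Compounds added 3 h after plating. After 24 h exposure, medium replaced and cultures incubated a further 72 h. Cell population measured by MTT absorbance. IC50 values calculated from the data.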

The subject of assay [2] is MCF7. In words: Percent control of human mammary adenocarcinoma MCF-7 cell line proliferation at 30 ng/mL. It counts as functional. Put shortly: as §1
Assay [3] concerns MCF7. In words: Concentration required to inhibit proliferation of human mammary adenocarcinoma MCF-7 cell line was determined using MTT assay. The assay is classed as functional, cell-based. Put shortly:
as §1

For assay [4], the system named is MCF7. In words: Percent control of human mammary adenocarcinoma MCF-7 cell line proliferation at 3 ng/mL. It counts as functional. Put shortly: as §1
Assay [5] concerns MCF7. In words: Percent control of human mammary adenocarcinoma MCF-7 cell line proliferation at 0.3 ng/mL. The assay is classed as functional. Put shortly: as §1

For `COc1c(NC2CC(O[C@H]3C[C@](O)(C(C)=O)Cc4c(O)c5c(c(O)c43)C(=O)c3c(O)cccc3C5=O)OC(C)C2O)c(=O)c1=O` (stereo partly drawn), the Control with MCF7 [1] is reported as 46.3%; in the assay with MCF7 [2], 81%; in the assay on MCF7 [4], 89.7%. Besides, in the assay on MCF7 [3], half-maximal inhibition (IC50) required 0.299 µg/mL (≈ 0.48 µM).
As to `COc1cccc2c1C(=O)c1c(O)c3c(c(O)c1C2=O)C[C@@](O)(C(=O)CO)C[C@@H]3O[C@H]1C[C@H](N)[C@H](O)[C@H](C)O1.Cl` [DOXORUBICIN HYDROCHLORIDE], the Control is on record as 14.9% with MCF7 [1], 35.3% in the assay with MCF7 [2], 74.7% in the assay on MCF7 [5] and 41% in the assay with MCF7 [4].
Take `CC(=O)[C@]1(O)Cc2c(O)c3c(c(O)c2[C@@H](OC2CC(N)C(O)C(C)O2)C1)C(=O)c1c(O)cccc1C3=O.Cl` (stereo partly drawn): the Control amounted to 9.1% in the assay on MCF7 [1], 77% in the assay with MCF7 [2], 107% in the assay with MCF7 [5] and 93.2% with MCF7 [4]. Besides, the concentration for half-maximal inhibition (IC50) in the assay with MCF7 [3] worked out at 0.0483 µg/mL.
On to `COc1cccc2c1C(=O)c1c(O)c3c(c(O)c1C2=O)C[C@@](O)(C(C)=O)C[C@@H]3OC1CC(/N=c2/c(O)c(O)/c2=N\CCCCCC/N=c2\c(O)c(O)\c2=N\C2CC(O[C@H]3C[C@](O)(C(C)=O)Cc4c(O)c5c(c(O)c43)C(=O)c3c(OC)cccc3C5=O)OC(C)C2O)C(O)C(C)O1` (stereo partly drawn), for which the Control with MCF7 [1] amounted to 32%; in the assay with MCF7 [2], 50%; in the assay with MCF7 [4], 104%. Besides, in the assay with MCF7 [3], the IC50 was found to be 0.087 µg/mL (≈ 0.0655 µM).
The like results for `COc1cccc2c1C(=O)c1c(O)c3c(c(O)c1C2=O)C[C@@](O)(C(=O)CO)C[C@@H]3OC1CC(/N=c2/c(O)c(O)/c2=N/C2CC(O[C@@H]3C[C@@](O)(C(=O)CO)Cc4c(O)c5c(c(O)c43)C(=O)c3c(OC)cccc3C5=O)OC(C)C2O)C(O)C(C)O1` (stereo partly drawn) were, in that order, 68.4%, 84.5%, 88% and greater than 0.3 µg/mL.
The like results for `COc1cccc2c1C(=O)c1c(O)c3c(c(O)c1C2=O)C[C@@](O)(C(C)=O)C[C@@H]3OC1CC(/N=c2/c(O)c(O)/c2=N/C2CC(O[C@@H]3C[C@@](O)(C(C)=O)Cc4c(O)c5c(c(O)c43)C(=O)c3c(OC)cccc3C5=O)OC(C)C2O)C(O)C(C)O1` (stereo partly drawn) were, in that order, 42%, 60.7%, 72.7% and 0.109 µg/mL (≈ 0.0958 µM).
The like results for `COc1cccc2c1C(=O)c1c(O)c3c(c(O)c1C2=O)C[C@@](O)(C(C)=O)C[C@@H]3OC1CC(Nc2c(OC)c(=O)c2=O)C(O)C(C)O1` (stereo in doubt; 5) were, in that order, 77.8%, 74.7%, 85% and greater than 0.3 µg/mL.
Turning to `COc1cccc2c1C(=O)c1c(O)c3c(c(O)c1C2=O)C[C@@](O)(C(=O)CO)C[C@@H]3OC1CC(/N=c2/c(O)c(O)/c2=N\CCCCCC/N=c2\c(O)c(O)\c2=N\C2CC(O[C@H]3C[C@](O)(C(=O)CO)Cc4c(O)c5c(c(O)c43)C(=O)c3c(OC)cccc3C5=O)OC(C)C2O)C(O)C(C)O1` (stereo partly drawn), the Control in the assay on MCF7 [1] worked out at 82.4%; in the assay on MCF7 [2], 86.1%; with MCF7 [4], 87%. Also, in the assay with MCF7 [3], the IC50 is greater than 0.3 µg/mL.
